Experimental data from ChEMBL document CHEMBL1153527, “Discovery of a novel series of quinolone and naphthyridine derivatives as potential topoisomerase I inhibitors by scaffold modification” (J Med Chem, 2009).
pIC50: −log10 of the molar value. Calls of active or inactive are those of the source. The rule behind the calls is not given here.

Columns and labels:
HT-29 [1] = test: Cell cycle distribution in human HT-29 cells assessed as accumulation at S phase at 0.1 uM after 48 hrs by flow cytometry; assay type: functional, cell-based
Summary of the method: (§1)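 HT-29 cells were exposed to vehicle or compound for 6, 12, 24 or 48 h. Attached and floating cells were collected by trypsin-EDTA, fixed in 70% ethanol, and treated with 0.1% Triton X-100 for 30 min. They were stained with 50 μg/mL PI plus 50 μg/mL RNase A for 30 min in the dark at room temperature. 10000 cells were read by FL2 at 488 nm excitation. S-phase and sub-G1 (apoptotic) fractions are expressed as % of total cells.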

HT-29 [2] = test: Cell cycle distribution in human HT-29 cells assessed as accumulation at sub-G1 phase at 0.1 uM after 48 hrs by flow cytometry; assay type: functional, cell-based; summary of the method: as §1
HT-29 [3] = test: Induction of apoptosis in human HT-29 cells assessed as increase in accumulation at sub-G1 phase at 0.1 uM after 48 hrs by flow cytometry; assay type: functional; summary of the method: as §1
[4] = molecular target: T1, DNA topoisomerase 1 (Homo sapiens) (UniProt P11387); test: Induction of human topoisomerase 1-mediated chromosomal DNA strand breaks in HT-29 cells at 10 uM after 1 hr by comet assay; assay type: cell-based
T1 sequence (whole entry): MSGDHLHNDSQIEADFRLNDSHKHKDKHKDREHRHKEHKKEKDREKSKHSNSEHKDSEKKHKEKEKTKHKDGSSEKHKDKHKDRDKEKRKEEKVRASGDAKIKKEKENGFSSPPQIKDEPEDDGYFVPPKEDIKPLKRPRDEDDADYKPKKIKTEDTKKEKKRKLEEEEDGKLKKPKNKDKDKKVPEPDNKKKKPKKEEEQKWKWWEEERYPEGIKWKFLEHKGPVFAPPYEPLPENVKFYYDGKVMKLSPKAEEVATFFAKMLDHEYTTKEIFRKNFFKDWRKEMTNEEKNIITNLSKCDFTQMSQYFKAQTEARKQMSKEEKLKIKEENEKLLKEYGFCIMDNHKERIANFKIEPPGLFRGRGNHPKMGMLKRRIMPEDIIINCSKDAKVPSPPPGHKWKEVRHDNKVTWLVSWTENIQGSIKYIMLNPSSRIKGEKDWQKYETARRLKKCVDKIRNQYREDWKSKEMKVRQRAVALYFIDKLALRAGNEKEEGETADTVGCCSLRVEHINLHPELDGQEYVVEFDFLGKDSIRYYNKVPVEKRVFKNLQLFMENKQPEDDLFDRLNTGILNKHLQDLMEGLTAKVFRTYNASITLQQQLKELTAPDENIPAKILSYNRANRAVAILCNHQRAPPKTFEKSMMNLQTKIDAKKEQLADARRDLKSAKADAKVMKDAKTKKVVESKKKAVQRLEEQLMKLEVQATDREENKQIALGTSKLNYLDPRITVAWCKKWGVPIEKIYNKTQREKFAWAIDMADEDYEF
Summary of the method: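 HT-29 cells were seeded at 1 × 10^4 per well and attached overnight, then treated for 1 h. Untreated cells served as negative control. Cells in low-melting agarose on precoated slides were lysed at pH 10.5 for 30 min at 4 °C and unwound in 300 mM NaOH/1 mM EDTA (pH >13) for 30 min at 4 °C. Electrophoresis ran 10 min at 16 V, with SYBR Gold staining. Read-out was mean % tail DNA from ≥50 nuclei, duplicates in three independent experiments.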

[5] = Cytotoxicity against estrogen receptor-negative human […] cells expressing p53 mutant after 48 hrs by SRB assay; assay type: functional, cell-based
Summary of the method: (§2)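 Cell lines came from CCRC, Taiwan. Cells were seeded at about 5 × 10^3 per well and left overnight. They were then given serum-free medium containing 0-10 μM compound (0.08-10 μM serial dilutions) for 48 h at 37 °C. Cells were fixed with TCA (10% final), stained with SRB (0.4% final), and the dye was dissolved in 10 mM Tris with A515 read. IC50 was taken from a fitted log concentration-response curve.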

A549 = test: Cytotoxicity against human A549 cells expressing wild type p53 after 48 hrs by SRB assay; assay type: functional, cell-based; settings: A549, 48 h; summary of the method: as §2
HepG2 = test: Cytotoxicity against human HepG2 cells expressing wild type p53 after 48 hrs by SRB assay; assay type: functional, cell-based; settings: HepG2, 48 h; summary of the method: as §2
HeLa = test: Cytotoxicity against p53-deficient human HeLa cells after 48 hrs by SRB assay; assay type: functional, cell-based; summary of the method: as §2
HT-29 [6] = test: Cytotoxicity against human HT-29 cells expressing p53 mutant after 48 hrs by SRB assay; assay type: functional, cell-based; settings: HT-29, 48 h; summary of the method: as §2
AGS = test: Cytotoxicity against human AGS cells expressing wild type p53 after 48 hrs by SRB assay; assay type: functional, cell-based; summary of the method: as §2
MCF7 = test: Cytotoxicity against estrogen receptor-positive human MCF7 cells expressing wild type p53 after 48 hrs by SRB assay; assay type: functional, cell-based; settings: MCF7, 48 h; summary of the method: as §2
[7] = Cytotoxicity against p53-deficient human Hep3B cells after 48 hrs by SRB assay; assay type: functional, cell-based, Hep 3B2; summary of the method: as §2
PC-3 = test: Cytotoxicity against p53-deficient human PC3 cells after 48 hrs by SRB assay; assay type: functional, cell-based; settings: PC-3, 48 h; summary of the method: as §2
U-937 = test: Cytotoxicity against human U937 cells expressing p53 mutant after 48 hrs by SRB assay; assay type: functional, cell-based; settings: U-937, 48 h
THP-1 = test: Cytotoxicity against human THP1 cells expressing p53 mutant after 48 hrs by SRB assay; assay type: functional, cell-based; settings: THP-1, 48 h
K562 = test: Cytotoxicity against p53-deficient human K562 cells after 48 hrs by SRB assay; assay type: functional, cell-based; settings: K562, 48 h
HT-29 [8] = test: Cell cycle distribution in human HT-29 cells assessed as accumulation at S phase at 0.1 uM after 6 hrs by flow cytometry; assay type: functional, cell-based; summary of the method: as §1
HT-29 [9] = test: Cell cycle distribution in human HT-29 cells assessed as accumulation at S phase at 0.1 uM after 12 hrs by flow cytometry; assay type: functional, cell-based; summary of the method: as §1
HT-29 [10] = test: Cell cycle distribution in human HT-29 cells assessed as accumulation at S phase at 0.1 uM after 24 hrs by flow cytometry; assay type: functional, cell-based; summary of the method: as §1
HT-29 [11] = test: Antitumor activity against human HT-29 cells xenografted in athymic BALB/c nude mouse at 5 mg/kg, ip for 2 days measured after 30 days relative to placebo control; assay type: functional; settings: route intraperitoneal
Summary of the method: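 Female athymic BALB/c nude mice (35-40 days old, 18-22 g). HT-29 tumours first grown from 1 × 10^7 cells injected s.c. in the axillary fossa, then excised and transplanted. Treatment started at 100-300 mm3. Groups of n=6 were dosed i.p. daily in 400 μL: saline for 10 days, 5 mg/kg for 2 days, or 75/150 mg/kg for 10 days. Caliper volume was V=1/2·a·b². Values are relative to start volume, compared with placebo by Student's t test, and mice were killed on day 30.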

KB = test: Cytotoxicity against human KB cells after 48 hrs by MTT assay; assay type: functional, cell-based
A2780 = test: Cytotoxicity against human A2780 cells after 48 hrs by MTT assay; assay type: functional, cell-based; settings: A2780, 48 h
Bel-7402 = test: Cytotoxicity against human Bel7402 cells after 48 hrs by MTT assay; assay type: functional, cell-based; settings: Bel-7402, 48 h
[12] = molecular target: T1, DNA topoisomerase 1 (Homo sapiens); test: Inhibition of DNA topoisomerase 1-mediated supercoiled Escherichia coli pBR322 DNA relaxation upto 25 uM after 30 mins
[13] = Solubility in assay condition at 50 uM; assay type: physicochemical

| Structure (SMILES) | GI50 [5] | pIC50 [5] | GI50 (A549) | pIC50 (A549) | GI50 (HepG2) | pIC50 (HepG2) | GI50 (HeLa) | pIC50 (HeLa) | GI50 (HT-29 [6]) | pIC50 (HT-29 [6]) | GI50 (AGS) | pIC50 (AGS) | GI50 (MCF7) | pIC50 (MCF7) | GI50 [7] | pIC50 [7] | GI50 (PC-3) | pIC50 (PC-3) | pIC50 (U-937) | pIC50 (THP-1) | further results |
| --- | --- | --- | --- | --- | --- | --- | --- | --- | --- | --- | --- | --- | --- | --- | --- | --- | --- | --- | --- | --- | --- |
| CC[C@@]1(O)C(=O)OCc2c1cc1n(c2=O)Cc2cc3ccccc3nc2-1 [CAMPTOTHECIN] | 80 nM | 5.77 | 10 nM | 7.40 | 100 nM | 6.70 | 40 nM | 6.70 | 30 nM | 6.40 | 10 nM | 7.70 | 10 nM | 5.96 | 10 nM | 7.22 | 700 nM | 5.85 | 6.52 | 6.22 | Activity (HT-29 [1]): Active; Activity (HT-29 [2]): Active; Activity (HT-29 [3]): 44.8%; Activity [4]: 84%; pIC50 (K562): 5.85; Activity (HT-29 [8]): Active; Activity (HT-29 [9]): Active; Activity (HT-29 [10]): Active |
| CC[C@@]1(O)C(=O)OCc2c1cc1n(c2=O)Cc2cc3c(CN(C)C)c(O)ccc3nc2-1 [TOPOTECAN] | 900 nM | 5.70 | 900 nM | 5.72 | 1200 nM | 5.80 | 80 nM | 5.80 | 80 nM | 6.40 | 100 nM | 6.52 | 800 nM | 5.70 | 400 nM | 5.85 | 1300 nM | 5.70 | 5.96 | 5.82 | Activity (HT-29 [1]): Active; Activity (HT-29 [2]): Active; Activity (HT-29 [3]): 40.5%; Activity (HT-29 [11]): 76%; pIC50 (K562): 5.77; Activity (HT-29 [8]): Active; Activity (HT-29 [9]): Active; Activity (HT-29 [10]): Active |
| C[C@H]1COc2c(N3CCN(C)CC3)c(F)cc3c(=O)c(-c4nc5ccc([N+](=O)[O-])cc5s4)cn1c23 | > 10000 nM | < 5.00 | 3900 nM | < 5.00 | 7600 nM | < 5.00 | > 10000 nM | < 5.00 | 5000 nM | 5.00 | 7000 nM | 5.06 | > 10000 nM | < 5.00 | > 10000 nM | < 5.00 | 1800 nM | 5.00 | < 5.00 | < 5.00 | pIC50 (KB): 6.22; pIC50 (A2780): 5.92; pIC50 (Bel-7402): 5.70; pIC50 (K562): < 5.00; inhibition [12]: inactive; solubility [13]: Insoluble |
| CCn1cc(-c2nc3ccc([N+](=O)[O-])cc3[nH]2)c(=O)c2cc(F)c(N3CCNC(C)C3)c(F)c21 (stereo not given) | 1800 nM | 5.26 | 600 nM | 5.62 | 1500 nM | 5.38 | 1400 nM | 5.62 | 4200 nM | 5.12 | 2600 nM | 5.09 | 2600 nM | 5.31 | 1600 nM | 5.26 | 7900 nM | 5.02 | < 5.00 | 5.11 | pIC50 (KB): 5.64; pIC50 (A2780): 5.64; pIC50 (Bel-7402): 5.96; pIC50 (K562): 5.33 |
| CCn1cc(-c2nc3ccc(N)cc3[nH]2)c(=O)c2cc(F)c(N3CCNCC3)cc21 | > 10000 nM | < 5.00 | > 10000 nM | < 5.00 | > 10000 nM | < 5.00 | > 10000 nM | < 5.00 | > 10000 nM | < 5.00 | 7800 nM | 5.00 | > 10000 nM | < 5.00 | > 10000 nM | < 5.00 | > 10000 nM | < 5.00 | < 5.00 | 5.00 | pIC50 (KB): 4.45; pIC50 (A2780): 4.29; pIC50 (Bel-7402): 4.04; pIC50 (K562): < 5.00 |
